Runt-CBFb FRET – inhibitors of RUNX1 Runt–CBFb binding, primary screen, biochemical, FRET, Cerulean-Runt, Venus-CBFb, uHTS; Cerulean-Runt/Venus-CBFb FRET ratio 530/480, 1 h; AID 1496, 2009; Runt-related transcription factor 1 (Homo sapiens) + Core-binding factor subunit beta …; inhibition, % at 20 µM; 220,000 compounds, 0.46% hits;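 active means inhibition over about 50% at 20 µM in the single-dose screen, limit read from the data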
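Doses: 20 µM compound in 1% DMSO | Material: Cerulean-labeled Runt domain protein | Amount: Each fluorescent fusion protein 100 nM | Schedule: Two 1 h room-temperature incubations shielded from light | Measured by: FRET fluorescence | Evaluation: Loss of energy transfer signal | Controls: Unlabeled CBFb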
Hck-Nef inh – inhibitors of Nef-activated human Hck kinase, primary screen, biochemical, Z-Lyte FRET, 384-well, Hck-YEEI; Tyrosine-protein kinase HCK (Homo sapiens), P08631; Recombinant Hck-YEEI plus Nef, Z-Lyte FRET kinase assay; inhibition, % at 20 µM; 220,000 compounds, 0.68% hits;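 active means Hck-Nef kinase inhibition above about 50%, limit read from the data; inactive means inhibition below that limit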
RanGTP-Impb inh – inhibitors of RanGTP-importin-beta interaction, primary screen, biochemical, FRET, CFP-Ran, YFP-importin-beta, homogeneous; cell-free CFP-Ran/YFP-importin-beta FRET ratio; inhibition, % (test concentration not listed); 300,000 compounds, 1.1% hits;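 active means more than half of the replicate wells show a fall in the fluorescence ratio signal beyond about 16%, limit read from the data, passing the limit was not always enough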
Runt-SMMHC FRET – inhibitors of RUNX1 Runt–CBFb-SMMHC binding, primary screen, biochemical, FRET, Cerulean-Runt, Venus-CBFb-SMMHC, uHTS. AID 1434, 2008. Cerulean-Runt/Venus-CBFb-SMMHC FRET ratio 530/480, 1 h. 220,000 compounds, 0.74% hits. inhibition, % at 20 µM;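 active means mean inhibition across duplicate retests at 20 µM reaching about 50%, limit read from the data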;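 further: inhibitors lower the FRET ratio by blocking Runt binding to CBFb-SMMHC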
Hck Nef conf – retest of Hck:Nef kinase inhibitor hits, confirmation, biochemical, Z-Lyte FRET, 384-well, p-Tyr peptide counterscreen; shares compounds with Hck-Nef inh; Recombinant Hck-YEEI:Nef, Z-Lyte FRET kinase assay; calls only at 10 µM; 1,300 compounds, 28% hits;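 active means average inhibition of at least 50%, with Z-scores no higher than 3 in both the phospho-tyrosine peptide and fluorescence counterscreens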
Large screens that a line does not name were inactive (follow-up assays come after a bar, where shown). An excerpt weighted towards active compounds, which were near 1.9% of everything screened.

COc1cc(/C=C2\C(=O)NC(=O)N(c3ccccc3)C2=O)c([N+](=O)[O-])cc1OC	none (no result: RanGTP-Impb inh)
CC1CCN(S(=O)(=O)c2ccc(NN=C(C#N)C#N)cc2)CC1	none (no result: RanGTP-Impb inh)
Cc1c(C(=O)N2CCC3(CC2)OCCO3)oc2ccc(S(=O)(=O)N3CCCCC3)cc12	none
CN1C(=O)C(=Cc2ccc(Sc3ccccc3)o2)C(=O)N(C)C1=O	Hck-Nef inh 70 (no result: RanGTP-Impb inh) | Hck Nef conf inactive
CN1C(=O)NC(=O)/C(=C\C=C\c2ccccc2[N+](=O)[O-])C1=O	Hck-Nef inh 93 (no result: RanGTP-Impb inh) | Hck Nef conf inactive
O=C1NC(=O)N(c2ccc(Cl)cc2)C(=O)/C1=C\c1ccc(Sc2nc3ccccc3[nH]2)o1	Hck-Nef inh 57 | Hck Nef conf inactive
Cc1cccc(N2C(=O)/C(=C/c3ccc(CN(CCC#N)S(C)(=O)=O)o3)C(=O)NC2=S)c1	Hck-Nef inh 53 | Hck Nef conf inactive
c1ccc2cc(C3N4CCCN34)ccc2c1 (configuration not stated)	none
CC1CCCCN1Cc1ccc(Cl)nc1 (configuration not stated)	none
N#CC(C#N)=NNc1ccc(S(N)(=O)=O)cc1	Hck-Nef inh 52 | Hck Nef conf active
Cc1cc(C=C2C(=O)NC(=S)NC2=O)c(C)n1C1CCCC1	Hck-Nef inh 71 | Hck Nef conf inactive
CCCCOC(=O)C1=C(N)OC2=C(C(=O)CCC2)[C@]12C(=O)N(C)c1ccccc12	none
CN1C(=O)C(=Cc2ccc(Sc3ccccc3)o2)C(=O)N(C)C1=S	none (no result: Runt-CBFb FRET, Hck-Nef inh, Runt-SMMHC FRET)

Assay outcomes as filed in PubChem.
